The values below come from PubChem BioAssay.

Assay [1] in a line: OD615 S. cerevisiae growth inhibition, permissive medium, pilot counter-assay, permissive growth control for S. cerevisiae lifespan shortening project (AID 705;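 active means growth inhibition above 25% in both replicates, a cutoff set 3 SD above the mean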). Conditions: OD615, 24 h, at 10 µM, stronger effect = higher value. In outline: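 System: engineered DeaD yeast; Medium: permissive raffinose/galactose medium; Compound dosing: 10 µM single dose, 0.25% DMSO; Incubation: 4 h cell pre-growth, 24 h exposure at 30 °C; Technique: OD at 615 nm; Evaluation: growth inhibition from lowered OD615 after 24 h.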

Assay [2] in a line: Restrictive medium S. cerevisiae growth inhibition, OD615, pilot screen of yeast lifespan reduction project, restrictive growth control (AID 706;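 active means growth inhibition above a set limit, 3 SD over mean compound inhibition, in both replicates, cut at about 43% in these data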;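 further: modified DeaD lifespan yeast strain shifted to restrictive glucose medium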). The following applies: OD615, 48 h, at 10 µM, stronger effect = higher value. In outline: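 Material: modified S. cerevisiae; buffer or medium: CSMM-D glucose medium; doses: one concentration, 10 µM final, 0.25% DMSO; incubation: 48 h compound exposure at 30 °C; detection: optical density at 615 nm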

A short description of assay [3]: viability gain of MRP-1-high H69AR cells under doxorubicin, pilot screen, MRP-1 activator project, CellTiter-Glo, duplicate (AID 807).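 Further: compound pretreatment 18-22 h then 72 h combined with doxorubicin; 0% = doxorubicin alone and 100% = vehicle without doxorubicin.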 Conditions: H69AR viability with doxorubicin, CellTiter-Glo luminescence; at 10 µM; stronger effect = higher value. In general terms: Cellular ATP, detected with luciferase, serves as a proxy for viable cell number.
Assay [4] in a line: growth suppression of beta-catenin knockout HCT116, pilot screen, human colon tumor cells (AID 823;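 active means cell viability at or below a set limit in both duplicate runs, the limit being the all-compound median minus 4 SD, cut at about 23% in these data, passing the limit was not always enough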;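 further: 0% = wells killed by 20 µM Hyamine and 100% = untreated DMSO cell wells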). Conditions: CellTiter-Glo, 60 h, at 10 µM, stronger effect = lower value.
Assay [5] is described as follows: growth suppression of PTEN-deleted HCT116, pilot screen, cell-based, HCT116 clonal line, CellTiter-Glo (AID 824;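 active means viability at or below 27.92% in each of two runs, the all-compound median minus 4 SD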;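 further: 0% = 20 µM Hyamine control and 100% = vehicle cell control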). The following applies: 60 h, at 10 µM, stronger effect = lower value.
The nature of assay [6]: inhibitors of the yeast RAM network, pilot screen, dse1pr::URA3 reporter, 5-FOA selection (AID 869;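 active means inhibition over a set limit, the all-compound mean plus 3 SD, in both replicate runs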;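 further: 0% = DMSO wells with no growth and 100% = 10 µM 1-NA-PP1 with full growth; RAM network block rescues cells from 5-FOA so hits raise OD615 growth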). Conditions: S. cerevisiae dse1pr::URA3 5-FOA growth, OD615, 2 d; at 10 µM; stronger effect = higher value; strain carries analog-sensitive mutant Cbk1 kinase.
Assay [7] in a line: RAM signaling pathway blockade in yeast – S. cerevisiae, Pdr1DBD-CYC8 efflux-inhibited sensitized strain, primary screen (AID 1298;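 active means RAM network inhibition above 8.4% in each of two replicates, 3 SD over the compound average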;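 further: 0% = DMSO untreated cells without growth and 100% = 10 µM 1-NA-PP1 full growth; higher means more yeast growth rescued from 5-FOA killing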). Conditions: S. cerevisiae cbk1-as DSE1-URA3 strain, 5-FOA growth OD615, 2 d; at 50 µM; stronger effect = higher value.

SMILES strings stand for the structures. Values without a mark were called inactive. Results filed as inconclusive are left out. Active and inactive are the calls of the source.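 How the source made its calls, unless noted: active means viability increase at or above a cutoff of the median across tested compounds plus 3 SD (cut at about 8.5% in these data, passing the limit was not always enough); inconclusive means some gains above the cutoff, reason not given; inactive means the rest.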

`O=C(CCSc1ccccc1)Nc1nnc(-c2ccccc2)o1`: the values for the growth inhibition in assay [1] and in assay [2] were -0.38% and 3.81%, respectively. The viability increase in assay [3] was -3.73%. Also, the values for the viability in assay [4] and in assay [5] were 98.9% and 103%, respectively. In addition, in assay [6], the inhibition was 0.27%. Moreover, in assay [7], the RAM network inhibition was 2.5%.
In the case of `COc1ccc(-c2cn3c(C)c(C(=O)N4CCCc5ccccc54)sc3n2)cc1`, the growth inhibition is 0.505% in assay [1] and 24.2% in assay [2]. Moreover, the viability increase in assay [3] is -3.31%. Besides, the viability in assay [4] was 64.9%; in assay [5], 65.6%. In assay [6], the inhibition was 0.565%. Besides, the RAM network inhibition in assay [7] was 3.08%.
On to `CC(C)CC1(C(=O)O)NC(c2ccccc2O)C2C(=O)N(C(C)C)C(=O)C21` (centres undefined), for which the growth inhibition in assay [1] is 3.45%; in assay [2], 3.48%. Moreover, the viability increase in assay [3] was -0.07%. The viability in assay [4] is 102%; in assay [5], 99.3%. For the same compound, the inhibition in assay [6] was 1.27%. In assay [7], the RAM network inhibition was 3.59%.
Consider `CCCn1c(CCNC(=O)c2cccs2)nc2ccccc21`, for which the values for the growth inhibition in assay [1] and in assay [2] were -1.19% and 4.79%, respectively. Also, the viability increase in assay [3] is -0.97%. For the same compound, the viability in assay [4] is 94.9%; in assay [5], 91.5%. For the same compound, the inhibition in assay [6] is 1.37%. Also, the RAM network inhibition in assay [7] is 4.94%.
Regarding `Cc1oc(-c2ccccc2F)nc1CS(=O)CC(=O)NCc1cccs1` (centres undefined), the growth inhibition in assay [1] is -2.83%; in assay [2] it was 26%. Besides, the viability increase in assay [3] was -2.27%. Further, the figures for the viability in assay [4] and in assay [5] were 99.7% and 93.4%, respectively. Moreover, the inhibition in assay [6] is 1.64%. Moreover, the RAM network inhibition in assay [7] is 8.65%.
As to `O=C(NCC(c1cccnc1)N1CCN(c2ccccc2F)CC1)c1ccccc1` (centres undefined), the growth inhibition in assay [1] is -9.54%; in assay [2] it was -2.34%. Besides, the viability increase in assay [3] is -4.21%. The viability is 88.5% in assay [4] and 82.4% in assay [5]. Also, the inhibition in assay [6] is 1.75%. Moreover, in assay [7], the RAM network inhibition is 1.21%.
As to `Cc1cnc(C(=O)OCC(=O)Nc2cc(Cl)cc(Cl)c2)cn1`, the growth inhibition in assay [1] was -14.2%; in assay [2] it was -9.38%. The viability increase in assay [3] was -5.97%. For the same compound, the viability in assay [4] is 96.7%; in assay [5], 88.5%. For the same compound, in assay [6], the inhibition was 1.13%. In assay [7], the RAM network inhibition is 5.88%.
For the compound `CCOC(=O)C1CCN(c2cc(=O)n(Cc3ccc(F)cc3)c(=O)[nH]2)CC1`, the growth inhibition is -11% in assay [1] and -17.4% in assay [2]. Also, the viability increase in assay [3] was -0.81%. Moreover, the results for the viability in assay [4] and in assay [5] were 96.8% and 88.5%, respectively. Moreover, the inhibition in assay [6] was 3.19%. For the same compound, the RAM network inhibition in assay [7] is 5.11%.
As for `Cn1c(=O)c2cc(S(=O)(=O)NC(C(=O)NCc3cccnc3)c3ccccc3)ccc2n(C)c1=O` (centres undefined), the growth inhibition was -17% in assay [1] and -18.3% in assay [2]. For the same compound, the viability increase in assay [3] was -1.54%. The viability in assay [4] was 91.2%; in assay [5], 94.2%. Besides, in assay [6], the inhibition was 1.32%. The RAM network inhibition in assay [7] is 1.81%.
With `COc1ccc(NC(=O)Nc2cccc(C)n2)cc1`, the growth inhibition was 6.65% in assay [1] and 21.5% in assay [2]. Further, the viability increase in assay [3] is -1.44%. Moreover, the viability in assay [4] is 100%; in assay [5], 88.4%. For the same compound, in assay [6], the inhibition is 0.5%. Further, the RAM network inhibition in assay [7] was 3.92%.
Consider `COc1ccc(-c2cc(C(F)(F)F)nc(N3CCN(C)CC3)n2)cc1`, for which the results for the growth inhibition in assay [1] and in assay [2] were 1.48% and -4.37%, respectively. Moreover, the viability increase in assay [3] was -5.32%. Moreover, the viability in assay [4] was 33.7%; in assay [5] it was 42.9%. Also, the inhibition in assay [6] was 1.43%. For the same compound, in assay [7], the RAM network inhibition was 4.04%.
With `O=C(Cc1cccs1)NCCn1ccc2ccccc21`, the figures for the growth inhibition in assay [1] and in assay [2] were -14.2% and -11.5%, respectively. Moreover, in assay [3], the viability increase was -1.16%. Also, the viability in assay [4] was 90.3%; in assay [5] it was 87.1%. For the same compound, the inhibition in assay [6] is 0.32%. In addition, the RAM network inhibition in assay [7] was 9.88%.
With `C=CCN1C(=O)C2C(C(=O)NC)C3(C)C=CC2(O3)C1C(=O)NCc1ccc(OC)cc1` (centres undefined), the growth inhibition in assay [1] was -5.37%; in assay [2] it was 3.69%. In addition, the viability increase in assay [3] is 1.33%. In addition, the viability in assay [4] is 103%; in assay [5] it was 99.9%. Further, the inhibition in assay [6] is 0.89%. Further, the RAM network inhibition in assay [7] was 0.49%.
As to `CCn1cc(Cl)c(C(=O)Nc2nc3ccccc3n2CCN2CCCCC2)n1`, the growth inhibition in assay [1] was -5%; in assay [2], 13.4%. Besides, the viability increase in assay [3] is -4.57%. In addition, the viability in assay [4] was 88.8%; in assay [5] it was 92.2%. Also, in assay [6], the inhibition was 0.905%. In addition, in assay [7], the RAM network inhibition was 2.98%.
`CC1CN(c2nc3c(c(=O)[nH]c(=O)n3C)n2Cc2ccccc2F)CC(C)O1` (centres undefined): the growth inhibition was -3.05% in assay [1] and 2.61% in assay [2]. Further, the viability increase in assay [3] was -1.3%. Moreover, the viability in assay [4] is 99.1%; in assay [5], 90.7%. Besides, the inhibition in assay [6] was 1.68%. Further, the RAM network inhibition in assay [7] is 0.95%.
As to `Cc1cc(C)c(NC(=O)CN2CCN(C)CC2)c(C)c1`, the results for the growth inhibition in assay [1] and in assay [2] were -1.99% and 4.72%, respectively. Moreover, in assay [3], the viability increase is -1.53%. In addition, the viability was 112% in assay [4] and 92.3% in assay [5]. For the same compound, the inhibition in assay [6] is 2.21%. Further, the RAM network inhibition in assay [7] is 1.38%.
As for `CCOc1ccccc1NC(=O)C1CCN(S(=O)(=O)c2ccc(OC)c(OC)c2)CC1`, the growth inhibition was -4.97% in assay [1] and -2.79% in assay [2]. Moreover, the viability increase in assay [3] is -2.46%. The viability in assay [4] is 95%; in assay [5], 98.1%. Moreover, in assay [6], the inhibition was 0.085%. Further, the RAM network inhibition in assay [7] was 0.83%.
On to `Cc1ccccc1OCC(=O)Nc1ccccc1N1CCOCC1`, for which the values for the growth inhibition in assay [1] and in assay [2] were -1.63% and 6.71%, respectively. Further, the viability increase in assay [3] is -5.31%. Besides, the viability was 91.7% in assay [4] and 84.7% in assay [5]. The inhibition in assay [6] was 1.22%. In addition, the RAM network inhibition in assay [7] was 6.55%.
`O=C(Cn1cc2c(n1)CCCC2)NC1CCCCCC1`: the growth inhibition in assay [1] is 4.4%; in assay [2] it was 2.47%. The viability increase in assay [3] was -1.14%. Besides, the viability in assay [4] was 99.2%; in assay [5], 93.6%. Besides, in assay [6], the inhibition was 0.485%. The RAM network inhibition in assay [7] was 2.95%.
Regarding `COc1ccc(OCc2nnc3n2N=C(c2ccc(OC)cc2)CS3)cc1`, the results for the growth inhibition in assay [1] and in assay [2] were 7.92% and 57.4% (active), respectively. Also, the viability increase in assay [3] is -2.84%. For the same compound, the viability in assay [4] was 69.9%; in assay [5] it was 66.4%. In assay [6], the inhibition was 2.15%. Also, in assay [7], the RAM network inhibition is 7.82%.
With `Cc1nnc(-c2ccccc2)c[n+]1[O-]`, the growth inhibition in assay [1] is -6.06%; in assay [2], -14.7%. Besides, the viability increase in assay [3] was -2.16%. The viability in assay [4] is 101%; in assay [5], 95.2%. In addition, the inhibition in assay [6] was 0.98%. In assay [7], the RAM network inhibition was 0.63%.
Regarding `CCOc1ccc(N(CC(=O)NCc2ccccc2)S(=O)(=O)c2c(C)noc2C)cc1`, the growth inhibition in assay [1] and in assay [2] was -21.6% in each case. Besides, the viability increase in assay [3] is -0.68%. Moreover, the viability was 101% in assay [4] and 95.1% in assay [5]. The inhibition in assay [6] was 4.04%. For the same compound, the RAM network inhibition in assay [7] is 3.95%.
`Cc1noc(NS(=O)(=O)c2ccc(NC(=O)CCn3c(=O)oc4ccccc43)cc2)c1C`: the values for the growth inhibition in assay [1] and in assay [2] were 0.07% and -7.86%, respectively. For the same compound, the viability increase in assay [3] is -1.22%. The viability in assay [4] is 97.7%; in assay [5], 96.2%. Besides, in assay [6], the inhibition is 1.24%. In addition, the RAM network inhibition in assay [7] was 6.07%.
For the compound `CCOC(=O)C1=C(C)Nc2nc(SCc3cccnc3)nn2C1c1ccc(OC)cc1` (centres undefined), the growth inhibition is -6.41% in assay [1] and 2.46% in assay [2]. For the same compound, in assay [3], the viability increase is -2.64%. Also, the viability was 98.7% in assay [4] and 89% in assay [5]. The inhibition in assay [6] was 0.58%. Moreover, in assay [7], the RAM network inhibition was 4.49%.
Take `Cn1cccc1Cc1nnc(SCC(=O)N2CCCC2)n1CCc1ccccc1`: the results for the growth inhibition in assay [1] and in assay [2] were 1.38% and 16.7%, respectively. For the same compound, the viability increase in assay [3] was -1.41%. Moreover, the viability in assay [4] was 103%; in assay [5], 102%. Moreover, the inhibition in assay [6] was 0.04%. Moreover, in assay [7], the RAM network inhibition is 1.63%.
On to `Cc1ccccc1OCc1nc(-c2ccc(-n3cccc3)cc2)no1`, for which the growth inhibition in assay [1] is -22.8%; in assay [2] it was -18.9%. In addition, the viability increase in assay [3] was -0.53%. The viability is 81.3% in assay [4] and 84% in assay [5]. Further, the inhibition in assay [6] is 2%. The RAM network inhibition in assay [7] is 5.61%.
Take `Cc1c(NC(=O)c2ccc3c(c2)OCO3)c(=O)n(-c2ccccc2)n1C`: the growth inhibition in assay [1] was -8.08%; in assay [2], -23.4%. The viability increase in assay [3] is -0.33%. Moreover, the values for the viability in assay [4] and in assay [5] were 104% and 101%, respectively. In assay [6], the inhibition is 0.345%. Also, the RAM network inhibition in assay [7] was 2.71%.

The viability is a read-out of living cells in per cent, often relative to untreated cells. A word on the inhibition: it is the change of the read-out against control, counted positive when it falls.
